Compound activity (PubChem BioAssay)
Only some compounds are listed: those with a hit (about 2.5% of all), similar ones and a draw of the others.
dFosB activator: activators of delta FosB homodimer, primary screen, biochemical, fluorescence polarization, TAMRA-CDK5 oligo, single point. Protein FosB (Mus musculus), P13346. purified delta FosB; percent of positive-control signal above neutral wells. activation, % at 25 µM. 340,000 compounds, 0.99% hits. AID 493131, 2011;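 active = mean activation above about 17%, with every replicate also reaching it, limit read from the data, passing the limit was not always enough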
CDK5 p35 inh: inhibitors of human CDK5/p35 kinase, primary screen, biochemical, single concentration | Recombinant CDK5/p35, ADP-Glo luminescence, 60 min | inhibition, % at 10 µM | 330,000 compounds, 0.01% hits;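 active = highest replicate inhibition of at least 50% and at least 75% of replicates reaching 50%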
NSD2 HMT inh: NSD2 histone methyltransferase inhibitors, primary screen, biochemical, AlphaScreen, single concentration, set 2. Histone-lysine N-methyltransferase NSD2 (Homo sapiens), O96028. inhibition, % at 12.5 µM. 310,000 compounds, 0.54% hits. AID 743445, 2014. NSD2 peptide methylation, 120 min
Dyrk1A ADPGlo: rat Dyrk1A kinase inhibitors, primary screen, biochemical, single point, plate reader. ADP-Glo luminescence, NFATc1 peptide. inhibition, % at 12.5 µM. 310,000 compounds, 0.43% hits. AID 504441, 2011
SR-BI DiI inh: inhibitors of SR-BI mediated HDL lipid uptake, primary screen, ldlA[mSR-BI] cells, fluorescence, single point. inhibition, % at 12.5 µM. Scavenger receptor class B member 1 (Mus musculus), Q61009. ldlA[mSR-BI] CHO cells, DiI-HDL uptake fluorescence, 3 h. 320,000 compounds, 0.96% hits;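 active = mean replicate inhibition of at least 70% and a set share of replicates each scoring 70 or more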
Target sequence (Q61009 whole entry, looked up): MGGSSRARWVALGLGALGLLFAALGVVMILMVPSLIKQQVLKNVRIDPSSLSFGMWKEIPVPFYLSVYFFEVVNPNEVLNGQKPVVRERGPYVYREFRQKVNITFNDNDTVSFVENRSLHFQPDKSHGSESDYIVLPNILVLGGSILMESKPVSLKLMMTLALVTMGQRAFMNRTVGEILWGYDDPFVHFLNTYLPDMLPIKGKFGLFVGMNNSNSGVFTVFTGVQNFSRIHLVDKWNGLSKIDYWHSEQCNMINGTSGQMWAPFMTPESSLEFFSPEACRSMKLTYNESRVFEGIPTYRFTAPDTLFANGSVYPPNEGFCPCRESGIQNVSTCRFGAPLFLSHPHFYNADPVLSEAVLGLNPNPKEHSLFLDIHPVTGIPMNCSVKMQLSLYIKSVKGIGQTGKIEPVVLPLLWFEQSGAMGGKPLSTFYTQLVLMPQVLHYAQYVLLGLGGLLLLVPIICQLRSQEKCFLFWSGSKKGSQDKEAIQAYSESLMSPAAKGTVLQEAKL
SR-BI uptake up: activators of SR-BI mediated DiI-HDL uptake, primary screen, ldlA[mSR-BI] CHO cells, DiI fluorescence; 3 h; 100 = double the neutral-control signal; activation, % at 12.5 µM; 320,000 compounds, 0.096% hits; AID 504775, 2011;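 active = mean replicate activation of at least 60% and every replicate at or above 60%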
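Assay system: CHO ldlA[mSR-BI] cells, LDL receptor-null, SR-BI overexpressing; medium: Ham's F12 with 0.5% BSA, HEPES 25 mM, pH 7.4; also added: DiI-HDL 10 µg/mL; timing: 3 h uptake period with compound, 37 °C; signal: DiI fluorescence, bottom read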
Of the large screens only hits and unclear results are named; the others gave an inactive call. Cut-off read from the data, not from the text of the source, unless noted: active = inhibition above about 50%; inactive = the rest.

COC(=O)/C(=C\Nc1ccc(Cl)cc1Cl)NC(=O)c1ccc(OC)cc1	SR-BI DiI inh 83
CCN(C(=O)Cn1nnc(-c2ccncc2)n1)c1ccccc1	none (no result: dFosB activator, CDK5 p35 inh, Dyrk1A ADPGlo, SR-BI DiI inh, SR-BI uptake up)
Cc1ccnc(SC2CC(=O)N(c3ccc(F)cc3)C2=O)n1 (centres undefined)	SR-BI uptake up 344 (no result: Dyrk1A ADPGlo)
O=C(NCc1ccc(F)cc1)c1cc(S(=O)(=O)N2CCCCC2)ccc1N1CCOCC1	none
CCN(C(=O)COC(=O)c1c2c(nc3ccccc13)CCC2)c1c(N)n(Cc2ccccc2)c(=O)[nH]c1=O	none
COc1ccc(-n2nc3c(c2NC(=O)c2ccc(S(=O)(=O)N4CCOCC4)cc2)CS(=O)C3)cc1 (centres undefined)	SR-BI uptake up 68
Cc1cc(N2CCN(C)CC2)nc2ccc(NC(=S)NCCN3CCc4ccccc4C3)cc12	dFosB activator 35 (no result: SR-BI DiI inh, SR-BI uptake up)
COCCCN1C(=O)C2C(C(=O)Nc3cc(C)cc(C)c3)C3C=CC2(O3)C1C(=O)NC1CCCCC1 (centres undefined)	none
CC(=O)Nc1ccc(S(=O)(=O)N[C@@H](C)C(=O)OCC(=O)c2ccc(Br)s2)cc1	none (no result: dFosB activator, CDK5 p35 inh, Dyrk1A ADPGlo, SR-BI DiI inh, SR-BI uptake up)
Cc1cc(C)c(S(=O)(=O)N2CCN(C(=O)c3c(C)nn(-c4ccccc4)c3Cl)CC2)c(C)c1	SR-BI DiI inh 78
O=C(N/N=C/c1cccs1)c1ccccn1	none
Cc1ccc2nc(CSc3nc(C)ccc3C#N)[nH]c2c1	none (no result: SR-BI DiI inh, SR-BI uptake up)
CC(C)CN(C(=O)COC(=O)c1c2c(nc3ccccc13)CCC2)c1c(N)n(Cc2ccccc2)c(=O)[nH]c1=O	SR-BI DiI inh 72
CC(=O)Nc1ccc(NC(=O)c2cccc(C(=O)OC(C)C)n2)cc1	none
CN(C(=O)c1ccc(NC(=O)Cc2ccc(NC(=O)C3CCCN(C(=O)C4CCCC4)C3)cc2)cc1)C1CC1 (centres undefined)	none (no result: NSD2 HMT inh)
CCOC(=O)c1c(Nc2ccc(Cl)cc2)sc(/C=C2\C=Nc3ccccc32)c1O	SR-BI DiI inh 91
OCC(O)C1OC(c2ccco2)OC(CO)C1O (centres undefined)	none (no result: Dyrk1A ADPGlo)
CC(=O)Nc1ccc(NC(=O)Cn2cnc(S(=O)(=O)N3CCOCC3)c2)cc1	none
COc1ccc(CCNC(=O)c2ccc(N3CCCCS3(=O)=O)cc2)cc1OC	SR-BI DiI inh 79
COc1ccc(NC(=O)Nc2cccc3ccccc23)c(OC)c1	SR-BI DiI inh 71
COc1cnc(-c2ccccn2)nc1Oc1ccccc1	none
CC1Cc2ccccc2N1S(=O)(=O)c1cnc[nH]1 (centres undefined)	none
CCSc1ccc([C@@H]2[C@@H]3C(=O)N(C)C(=O)[C@@H]3[C@]3(C(=O)OC)CCCCN23)cc1	none (no result: NSD2 HMT inh)
C/C(=N/Nc1ccc(C(=O)c2c(C)cc3ccccn23)cc1[N+](=O)[O-])c1ccc(O)cc1	SR-BI DiI inh 101
COc1ccc(Nc2sc(C(=O)c3ccc(Cl)cc3)c(N)c2C(=O)Nc2ccccc2OC)cc1	SR-BI DiI inh 93 (no result: Dyrk1A ADPGlo)
COCCNC(=S)N(CCO)Cc1cc2cc3c(cc2[nH]c1=O)OCCO3	none (no result: Dyrk1A ADPGlo)
NC(=O)c1cc(Cc2ccccc2)sc1NC(=O)c1ccco1	dFosB activator 75
O=C(CCN1C(=O)c2cccc3cccc(c23)C1=O)N1CCN(Cc2ccc3c(c2)OCO3)CC1	SR-BI DiI inh 74
Cc1ccc(S(=O)(=O)NCC(C)n2cncn2)cc1C (centres undefined)	none
COc1ccc(NC(=O)NCc2cccn2C)c(OC)c1	SR-BI DiI inh 85
CC1=CC(=O)C(C(C)C)=CC1=NC(=O)c1ccc(C)cc1	none
CCc1cccc(NC(=O)c2ccc3c(=O)n4c(nc3c2)CCCCC4)c1	none (no result: NSD2 HMT inh)
CNC(=O)COC(=O)c1cc(NC(=O)c2ccco2)c(OC)c(OC)c1	none
CCOC(=O)Nc1ccc2c(c1)C(=NNC(N)=S)c1ccccc1-2	SR-BI DiI inh 83
CNC(=S)N/N=C/c1cn(CCOc2ccc(OC)cc2)c2ccccc12	SR-BI DiI inh 77.5
COCCNC(=O)COc1ncnc2ccc(Br)cc12	none
COc1ccc(COC(=O)C2CCN(S(=O)(=O)c3ccc(C)cc3)CC2)cc1	none
CCN(CC)CCCN=C1N[C@@H](c2cccc(C(F)(F)F)c2)C(C(=O)OC)=C(C)N1CC	none (no result: NSD2 HMT inh)
COc1cc2c(C#Cc3cccnc3)c(-c3ccsc3)oc(=O)c2cc1OC	none (no result: NSD2 HMT inh)
COc1ccc(Br)cc1/C=N/NC(=O)c1cc(OC)c(OC)c(OC)c1	SR-BI DiI inh 75
CCOc1ccc(/C=N/NC(=O)C(O)c2ccccc2)c(O)c1 (centres undefined)	none
COc1ccccc1CNc1nc(-c2cc(C)n(C)c2C)cs1	dFosB activator 18 (no result: NSD2 HMT inh)
CCOc1ccccc1NC(=O)CNC(=O)c1nn(-c2ccc(OC)c(OC)c2)c(=O)c2ccccc12	none (no result: SR-BI DiI inh, SR-BI uptake up)
COc1ccc(C(=O)O)cc1S(=O)(=O)Nc1ccc(Oc2ccccc2)cc1	none
O=c1oc(-c2ccc(O)c(O)c2)cc2cccc(O)c12	none (no result: NSD2 HMT inh)
Cc1cc(NC(=O)/C=C/c2ccccc2Cl)n(-c2nc3ccccc3[nH]2)n1	SR-BI DiI inh 96 (no result: Dyrk1A ADPGlo)
Cc1ccc2nc3c(cc2c1)c(NC(=O)c1ccccn1)nn3CC(C)C	none
CCC(CC)C(=O)N(C)c1c(C)nc2c(OCC3CCCCC3)cccn12	none (no result: dFosB activator, CDK5 p35 inh, Dyrk1A ADPGlo, SR-BI DiI inh, SR-BI uptake up)
COc1cccc(/C=N/NC(=O)c2cc(-c3ccccn3)nc3ccccc23)c1O	SR-BI DiI inh 103
COC(=O)c1cc(OC)c(OC)cc1NC(=O)c1ccc(OC)c(OC)c1	dFosB activator 19
C=CCNc1nc(Nc2ccc([N+](=O)[O-])cc2)nc(N2CCCC2)n1	dFosB activator 62, SR-BI DiI inh 76
O=S(=O)(c1cccc(-c2csc(N/N=C/c3ccco3)n2)c1)N1CCOCC1	SR-BI DiI inh 72
CC(=O)c1ccc(NC(=S)NC(=O)/C=C/c2ccc(F)cc2)cc1	none
O=C1Nc2ccc(Br)cc2C12NNc1ccccc1O2 (centres undefined)	SR-BI DiI inh 90 (no result: NSD2 HMT inh)
CC(C)c1ccc2c(c1)C1(NN=C(c3ccccc3)S1)C(=O)N2 (centres undefined)	SR-BI DiI inh 106
O=C(Cc1ccc(Cl)cc1)N1CCc2ccccc2C1	SR-BI uptake up 449
